Type in all cases: functional
For assay [1], the system named is Plasmodium berghei. Description: Antimalarial activity against Plasmodium berghei ANKA infected in C57BL/6J mouse assessed as decrease of parasitemia level at 5 mg/kg, po administered after 24 hrs post infection measured after 3 days in presence of 15 mg/kg of mefloquine hydrochloride relative to control. More on the design: scale not given: the % may be the effect or the level left. The method, boiled down: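 Male C57BL/6J mice, 5 weeks old and about 20 g, were infected with P. berghei ANKA (2 × 10⁷ parasitized erythrocytes). At 24 h they got one 200 μL oral dose: 5 mg/kg trioxane plus 15 mg/kg mefloquine hydrochloride in 7:3 Tween 80/ethanol diluted with water. Blood parasitemia was read on day 3 post-infection as % suppression versus untreated infected mice. Four mice per group.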

The subject of assay [2] is Plasmodium berghei. Description: Antimalarial activity against Plasmodium berghei ANKA infected in C57BL/6J mouse assessed as increase of host survival days at 5 mg/kg, po administered after 24 hrs post infection in presence of 15 mg/kg of mefloquine hydrochloride (reference value: 6.5 days).
Assay [3] deals with Plasmodium berghei. Nature of the assay: Antimalarial activity against Plasmodium berghei ANKA infected in C57BL/6J mouse assessed as parasitemia level at 5 mg/kg, po administered after 24 hrs post infection measured after 30 days in presence of 15 mg/kg of mefloquine hydrochloride relative to control.
Assay [4] relates to Plasmodium berghei. Nature of the assay: Antimalarial activity against Plasmodium berghei ANKA infected in C57BL/6J mouse assessed as decrease of parasitemia level at 15 mg/kg, po administered after 24 hrs post infection measured after 3 days relative to control. Also on record: scale not given: the % may be the effect or the level left. The method, boiled down:
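Male C57BL/6J mice, 5 weeks old and about 20 g, were infected with P. berghei ANKA at 2 × 10⁷ parasitized erythrocytes. At 24 h post-infection, 4 mice per group received a single oral 200 μL dose in 7:3 Tween 80/ethanol diluted in deionized water. The dose was trioxane 5 mg/kg with mefloquine hydrochloride 15 mg/kg. Parasitemia suppression was read on day 3 versus untreated infected mice.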

Assay [5] has as its system Plasmodium berghei. Description: Antimalarial activity against Plasmodium berghei ANKA infected in C57BL/6J mouse assessed as increase of host survival days at 15 mg/kg, po administered after 24 hrs post infection (reference value: 6.5 days).

A value given as a limit tells only on which side of the number the result lay.

On to `C[C@H]1[C@@H]([C@H](C[C@H]2O[C@@H]3O[C@@]4(C)CC[C@H]5[C@H](C)CC[C@@H]([C@H]2C)[C@@]35OO4)OC(=O)Nc2ccc([N+](=O)[O-])cc2)O[C@@H]2O[C@@]3(C)CC[C@H]4[C@H](C)CC[C@@H]1[C@@]24OO3`, for which, in assay [1], the Activity is on record as more than 99.9%. Moreover, in assay [2], the Survival was 22 days.

For the compound `C[C@H]1[C@@H]([C@H](C[C@H]2O[C@@H]3O[C@@]4(C)CC[C@H]5[C@H](C)CC[C@@H]([C@H]2C)[C@@]35OO4)OC(=O)Nc2cc(F)cc(F)c2)O[C@@H]2O[C@@]3(C)CC[C@H]4[C@H](C)CC[C@@H]1[C@@]24OO3`, the Activity in assay [1] is more than 99.9%. Further, in assay [2], the Survival is 21.8 days.

On to `C[C@H]1[C@@H]([C@H](C[C@H]2O[C@@H]3O[C@@]4(C)CC[C@H]5[C@H](C)CC[C@@H]([C@H]2C)[C@@]35OO4)OC(=O)Nc2cccc(Cl)c2)O[C@@H]2O[C@@]3(C)CC[C@H]4[C@H](C)CC[C@@H]1[C@@]24OO3`, for which the Activity is given as 8% in assay [3] and more than 99.9% in assay [1]. For the same compound, in assay [2], the Survival came out at 26.8 days.

With `C[C@H]1[C@@H]([C@H](C[C@H]2O[C@@H]3O[C@@]4(C)CC[C@H]5[C@H](C)CC[C@@H]([C@H]2C)[C@@]35OO4)OC(=O)Nc2ccccc2)O[C@@H]2O[C@@]3(C)CC[C@H]4[C@H](C)CC[C@@H]1[C@@]24OO3`, the Activity in assay [1] is more than 99.9%. Further, the Survival in assay [2] worked out at 17 days.

`C[C@H]1[C@@H]([C@H](C[C@H]2O[C@@H]3O[C@@]4(C)CC[C@H]5[C@H](C)CC[C@@H]([C@H]2C)[C@@]35OO4)OC(=O)Nc2cccc(F)c2)O[C@@H]2O[C@@]3(C)CC[C@H]4[C@H](C)CC[C@@H]1[C@@]24OO3`: the Activity in assay [1] is recorded as more than 99.9%. Further, in assay [2], the Survival stood at 20.3 days.

For the compound `C[C@H]1[C@@H]([C@@H](O)C[C@H]2O[C@@H]3O[C@@]4(C)CC[C@H]5[C@H](C)CC[C@@H]([C@H]2C)[C@@]35OO4)O[C@@H]2O[C@@]3(C)CC[C@H]4[C@H](C)CC[C@@H]1[C@@]24OO3`, in assay [1], the Activity was more than 99.9%. Further, the Survival in assay [2] was 25 days.

On to `C[C@H]1[C@@H]([C@H](C[C@H]2O[C@@H]3O[C@@]4(C)CC[C@H]5[C@H](C)CC[C@@H]([C@H]2C)[C@@]35OO4)OC(=O)Nc2ccc(F)c(F)c2)O[C@@H]2O[C@@]3(C)CC[C@H]4[C@H](C)CC[C@@H]1[C@@]24OO3`, for which the Activity is recorded as 8% in assay [3] and more than 99.9% in assay [1]. In addition, in assay [2], the Survival worked out at 25.5 days.

Take `C[C@H]1[C@@H]([C@H](C[C@H]2O[C@@H]3O[C@@]4(C)CC[C@H]5[C@H](C)CC[C@@H]([C@H]2C)[C@@]35OO4)OC(=O)Nc2ccc(C#N)cc2)O[C@@H]2O[C@@]3(C)CC[C@H]4[C@H](C)CC[C@@H]1[C@@]24OO3`: the Activity in assay [1] was more than 99.9%. In addition, the Survival in assay [2] came to 17.8 days.

`C[C@H]1[C@@H]([C@H](C[C@H]2O[C@@H]3O[C@@]4(C)CC[C@H]5[C@H](C)CC[C@@H]([C@H]2C)[C@@]35OO4)OC(=O)Nc2ccc(Br)cc2)O[C@@H]2O[C@@]3(C)CC[C@H]4[C@H](C)CC[C@@H]1[C@@]24OO3`: the Activity in assay [1] is recorded as more than 99.9%. In addition, the Survival in assay [2] was 12.5 days.

Regarding `OC(c1cc(C(F)(F)F)nc2c(C(F)(F)F)cccc12)C1CCCCN1` (configuration not stated) [MEFLOQUINE], in assay [4], the Activity is more than 99.9%. Also, the Survival in assay [5] was 20.3 days.

With `C[C@H]1[C@@H]([C@H](C[C@H]2O[C@@H]3O[C@@]4(C)CC[C@H]5[C@H](C)CC[C@@H]([C@H]2C)[C@@]35OO4)OC(=O)Nc2ccc(Cl)cc2)O[C@@H]2O[C@@]3(C)CC[C@H]4[C@H](C)CC[C@@H]1[C@@]24OO3`, the Activity in assay [1] is more than 99.9%. Moreover, the Survival in assay [2] came out at 18.3 days.

With `C[C@H]1[C@@H]([C@H](O)C[C@H]2O[C@@H]3O[C@@]4(C)CC[C@H]5[C@H](C)CC[C@@H]([C@H]2C)[C@@]35OO4)O[C@@H]2O[C@@]3(C)CC[C@H]4[C@H](C)CC[C@@H]1[C@@]24OO3`, in assay [1], the Activity is recorded as more than 99.9%. The Survival in assay [2] was 24.8 days.

As for `Cc1cc(NC(=O)O[C@@H](C[C@H]2O[C@@H]3O[C@@]4(C)CC[C@H]5[C@H](C)CC[C@@H]([C@H]2C)[C@@]35OO4)[C@H]2O[C@@H]3O[C@@]4(C)CC[C@H]5[C@H](C)CC[C@@H]([C@H]2C)[C@@]35OO4)ccc1F`, the Activity in assay [1] is on record as more than 99.9%. Besides, in assay [2], the Survival is 13.5 days.

For the compound `C[C@H]1[C@@H]([C@H](C[C@H]2O[C@@H]3O[C@@]4(C)CC[C@H]5[C@H](C)CC[C@@H]([C@H]2C)[C@@]35OO4)OC(=O)Nc2ccc(F)cc2)O[C@@H]2O[C@@]3(C)CC[C@H]4[C@H](C)CC[C@@H]1[C@@]24OO3`, the Activity in assay [1] is given as more than 99.9%. In assay [2], the Survival is 18.8 days.

Consider `C[C@H]1[C@@H]([C@H](C[C@H]2O[C@@H]3O[C@@]4(C)CC[C@H]5[C@H](C)CC[C@@H]([C@H]2C)[C@@]35OO4)OC(=O)Nc2ccc(C(F)(F)F)cc2)O[C@@H]2O[C@@]3(C)CC[C@H]4[C@H](C)CC[C@@H]1[C@@]24OO3`, for which the Activity in assay [1] is reported as more than 99.9%. For the same compound, the Survival in assay [2] came out at 10.8 days.

Turning to `C[C@H]1[C@@H]([C@H](C[C@H]2O[C@@H]3O[C@@]4(C)CC[C@H]5[C@H](C)CC[C@@H]([C@H]2C)[C@@]35OO4)OC(=O)Nc2ccc(F)c(Cl)c2)O[C@@H]2O[C@@]3(C)CC[C@H]4[C@H](C)CC[C@@H]1[C@@]24OO3`, the Activity is on record as 8% in assay [3] and more than 99.9% in assay [1]. The Survival in assay [2] came to 24.8 days.

Consider `C[C@H]1[C@@H]([C@H](C[C@H]2O[C@@H]3O[C@@]4(C)CC[C@H]5[C@H](C)CC[C@@H]([C@H]2C)[C@@]35OO4)OC(=O)Nc2cccc(C(F)(F)F)c2)O[C@@H]2O[C@@]3(C)CC[C@H]4[C@H](C)CC[C@@H]1[C@@]24OO3`, for which, in assay [1], the Activity is more than 99.9%. In assay [2], the Survival was found to be 18 days.
